HKDC1 inhibitor = blocks human hexokinase HKDC1 activity. 0.16% of 340,000 active. recombinant HKDC1, G6PDH/diaphorase resazurin coupled fluorescence. inhibition, % at 20 µM;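 active = inhibition above about 35% when tested at 20 µM, limit read from the data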;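 also: plate controls were DMSO wells with enzyme for no effect and DMSO wells lacking enzyme for full effect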
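Assay system: recombinant HKDC1 hexokinase; detection: coupled resazurin fluorescence, excitation 525 nm, emission 613 nm; benchmarks: DMSO-plus-enzyme-mix negative control, buffer-substituted positive control; compound dosing: single 20 µM dose; schedule: 90 min at room temperature in dark; also added: glucose plus 1 mM ATP as hexokinase substrates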
Apaf-1 inh = inhibitors of human Apaf-1 apoptosome | O14727 | reconstituted apoptosome caspase-3 activity, DEVD-Rh110 fluorescence | inhibition, % at 20 µM | 0.71% of 330,000 active; active = inhibition of at least 40% at 20 µM;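 also: plate controls were DMSO wells for no effect and DEVD-CHO caspase inhibitor wells for full effect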
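System: Apoptosome proteins | Medium: Hepes pH 7.5 with detergent and BSA | Also added: Cytochrome c trigger plus (Z-DEVD)2-Rh110 caspase-3 substrate | Incubation: 30 min compound preincubation, 50 min activation, room temperature | Detection: Rhodamine 110 fluorescence at Ex 480/Em 540 nm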
GSTO1 counter = counter-screen for RBBP9 inhibitors: inhibitors of human GSTO1; P78417; recombinant GSTO1, activity-based probe fluorescence polarization; inhibition, % at 5.96 µM; 1.1% of 300,000 active; AID 1974;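 active = inhibition above the campaign mean inhibition plus 3 SD, cut at about 35% in these data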;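 also: 0% = GSTO1-1 with DMSO and 100% = wells lacking GSTO1-1 enzyme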
Target sequence (P78417 whole entry, looked up): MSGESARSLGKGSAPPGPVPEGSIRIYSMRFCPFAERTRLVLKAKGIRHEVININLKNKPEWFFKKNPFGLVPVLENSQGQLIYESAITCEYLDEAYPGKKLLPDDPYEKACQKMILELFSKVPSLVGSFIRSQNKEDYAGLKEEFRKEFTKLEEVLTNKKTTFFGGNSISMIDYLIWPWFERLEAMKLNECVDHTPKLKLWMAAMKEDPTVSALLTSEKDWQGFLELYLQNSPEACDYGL
DTT redox prof = compounds producing H2O2 with reducing agent – biochemical, NIH compound library profiling, artefact control for MLSCN library redox annotation, primary screen. activation, % at 10 µM. DTT-dependent redox cycling H2O2, phenol red/HRP absorbance; 100% = 100 µM peroxide control, 0% = buffer. 0.03% of 200,000 active;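 active = activation of at least 50% relative to the plate's high and low controls in the primary single-dose screen; inactive = activation below 50%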;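 also: compound incubated with DTT at 0.8 mM final as the reducing agent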
SUMO HTRF inh = SUMOylation inhibition; 0.36% of 290,000 active; P63279; HTRF SUMOylation assay, SAE1/SAE2 + UBC9, in vitro; inhibition, % at 35 µM; in the data active = inhibition above about 50%, passing the limit was not always enough
Target sequence (P63279 whole entry, looked up): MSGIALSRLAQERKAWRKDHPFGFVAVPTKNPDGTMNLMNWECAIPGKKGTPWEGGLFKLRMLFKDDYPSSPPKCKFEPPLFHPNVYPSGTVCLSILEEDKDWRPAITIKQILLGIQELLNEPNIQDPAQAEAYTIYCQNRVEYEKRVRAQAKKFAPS
GSTO1 inh conf = GSTO1 (human) inhibition, confirmation; shares compounds with GSTO1 counter; recombinant GSTO1, probe fluorescence polarization; AID 2176; inhibition, % at 5.96 µM; 54% of 2,400 active;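 active = inhibition above the primary screen's cutoff, its mean inhibition plus 3 SD, cut at about 35% in these data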;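 also: loss of polarization as inhibitors block binding of rhodamine sulfonate ester activity probe; 0% = GSTO1 with DMSO and 100% = wells lacking GSTO1 enzyme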
An asterisk follows results filed as active. A selection: hits, their analogues and other compounds. The true share with any hit is near 1.4%.

For COc1ccc(C(=O)NCC2(c3ccc(OC)c(OC)c3)CCCC2)c(OC)c1 the results were HKDC1 inhibitor 0, Apaf-1 inh 8, GSTO1 counter 0 and SUMO HTRF inh -19.
Screening COc1cc(/C=C2\SC(N)=NC2=O)cc(Br)c1O returned HKDC1 inhibitor 13, Apaf-1 inh 4, GSTO1 counter 61*, SUMO HTRF inh -4 and GSTO1 inh conf 66*.
Cc1c(NC(=O)C(C)OC(=O)c2ccc([N+](=O)[O-])s2)c(=O)n(-c2ccccc2)n1C (configuration not stated) was read as HKDC1 inhibitor -5, Apaf-1 inh 24, GSTO1 counter 44*, DTT redox prof 0, SUMO HTRF inh 8 and GSTO1 inh conf 13.
Screening Oc1ccc(/C=N/N=C(c2ccccc2)c2ccccc2)c(O)c1O returned HKDC1 inhibitor 19, GSTO1 counter 54*, DTT redox prof 1, SUMO HTRF inh 29 and GSTO1 inh conf 3.
For O=[N+]([O-])c1ccc(COc2cccc(CNc3ccc(F)cc3)c2)cc1 the results were HKDC1 inhibitor -2, Apaf-1 inh -3, GSTO1 counter 1, DTT redox prof 2 and SUMO HTRF inh -18.
`O=C(Nc1ccc(Cl)cc1)C1C2CCCCC21` (configuration not stated) gave HKDC1 inhibitor 4, Apaf-1 inh 2, GSTO1 counter -3 and SUMO HTRF inh -9.
`Cc1ccc2[nH]c3ccccc3c(=O)c2c1` gave HKDC1 inhibitor -2, Apaf-1 inh 3, GSTO1 counter -5 and SUMO HTRF inh 29.
CC(C)n1nc(C(=O)N2CCN(S(=O)(=O)c3cccs3)CC2)c2ccccc2c1=O was read as Apaf-1 inh -13, GSTO1 counter 1 and SUMO HTRF inh 8.
COc1ccc(N2CC(C(=O)NCCc3ccc(Cl)cc3)CC2=O)cc1 (configuration not stated) was read as HKDC1 inhibitor -3, Apaf-1 inh 5, GSTO1 counter -3 and SUMO HTRF inh 6.
For N#Cc1c(SCC(=O)Nc2nncs2)sc2c(O)cc(=O)[nH]c12 the results were HKDC1 inhibitor 8, Apaf-1 inh 3, GSTO1 counter 51*, SUMO HTRF inh 45 and GSTO1 inh conf 63*.
Cn1c(=O)oc2cc(S(=O)(=O)NC3CCCCCCC3)ccc21 was read as HKDC1 inhibitor 3, Apaf-1 inh -2, GSTO1 counter 43*, DTT redox prof 0, SUMO HTRF inh -1 and GSTO1 inh conf 39*.
CCN(CC)P(=O)(Nc1ccc(Br)cc1)c1c(C)nn(CCC#N)c1NC(=O)c1ccc(Cl)cc1 (configuration not stated) was read as HKDC1 inhibitor 2, Apaf-1 inh 8, GSTO1 counter 47*, SUMO HTRF inh 0 and GSTO1 inh conf 23.
For COC(=O)c1sc2nc(-c3ccco3)ccc2c1N the results were HKDC1 inhibitor 6, Apaf-1 inh 12, GSTO1 counter 48*, DTT redox prof 0, SUMO HTRF inh 22 and GSTO1 inh conf 16.
For CCN(CC)c1ccc(N=Cc2c(C)[nH]c3ccccc23)cc1 the results were HKDC1 inhibitor 15, Apaf-1 inh 35, GSTO1 counter 56*, DTT redox prof 0, SUMO HTRF inh -27 and GSTO1 inh conf 5.
Screening CN(C(=O)COC(=O)c1ccc2c(=O)n3c(nc2c1)CCC3)C1CCS(=O)(=O)C1 (configuration not stated) returned HKDC1 inhibitor -4, Apaf-1 inh -1, GSTO1 counter 9, DTT redox prof 0 and SUMO HTRF inh 3.
`NS(=O)(=O)c1cccc(NC(=O)COC(=O)Cc2ccc(S(=O)(=O)N3CCOCC3)s2)c1` gave HKDC1 inhibitor 4.
`Oc1cccc(O)c1O` gave Apaf-1 inh 2, GSTO1 counter 62* and GSTO1 inh conf 7.
`CN(C)c1ccc(NC(=O)c2sc(SCC(=O)Nc3nccs3)nc2N)cc1` gave HKDC1 inhibitor 7, Apaf-1 inh 1, GSTO1 counter 18, DTT redox prof 0 and SUMO HTRF inh -16.
Screening O=C(C1CCN(S(=O)(=O)c2ccccc2)CC1)N1CCN(Cc2ccccc2)CC1 returned HKDC1 inhibitor -7, Apaf-1 inh -7 and SUMO HTRF inh 8.
Screening COc1ccc(/C=C2\SC(=O)NC2=S)cc1OC returned HKDC1 inhibitor 1, Apaf-1 inh 2, GSTO1 counter 62*, DTT redox prof 0, SUMO HTRF inh -6 and GSTO1 inh conf 72*.

Screens from PubChem.
